A short description of assay [1]: S. cerevisiae growth inhibition in permissive medium (OD615), pilot counter-assay for S. cerevisiae lifespan shortening project, permissive growth control (AID 705). The settings on record: OD615, 24 h, at 10 µM, stronger effect = higher value. The method in brief:
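Timing: 24 h exposure, 30 °C / Material: Saccharomyces cerevisiae strain carrying genetically modified DeaD replicative-lifespan system / Signal: OD at 615 nm / Compound: 10 µM single dose, 0.25% DMSO / Medium: SC raffinose/galactose permissive medium / Evaluation: reduction in yeast growth (OD615)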

The nature of assay [2]: S. cerevisiae growth inhibition in restrictive medium, OD615, pilot screen, restrictive growth control, yeast lifespan reduction project (AID 706;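 active = growth inhibition above a set limit, 3 SD over mean compound inhibition, in both replicates, cut at about 43% in these data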;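 note: modified DeaD lifespan yeast strain shifted to restrictive glucose medium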). The settings on record: OD615, 48 h, at 10 µM, stronger effect = higher value. The procedure, abridged:
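System: Engineered S. cerevisiae DeaD strain | Detection: OD615 | Buffer or medium: CSMM-D glucose medium | Doses: 10 µM compound, 0.25% DMSO | Timing: 4 h pre-growth plus 48 h compound exposure, 30 °C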

The nature of assay [3]: doxorubicin toxicity protection in MRP-1 cells – H69AR cells, CellTiter-Glo, duplicate, MRP-1 activator project, pilot screen (AID 807;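 active = viability increase at or above a cutoff of the median across tested compounds plus 3 SD, cut at about 8.5% in these data, passing the limit was not always enough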;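 note: compound pretreatment 18-22 h then 72 h combined with doxorubicin; 0% = doxorubicin alone and 100% = vehicle without doxorubicin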). The settings on record: H69AR viability with doxorubicin, CellTiter-Glo luminescence; at 10 µM; stronger effect = higher value. On the technique in general: Cellular ATP, detected with luciferase, serves as a proxy for viable cell number.
Assay [4] can be described thus: viability of HCT116 without oncogenic beta-catenin – human colon tumor cells, pilot screen (AID 823;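 active = cell viability at or below a set limit in both duplicate runs, the limit being the all-compound median minus 4 SD, cut at about 23% in these data, passing the limit was not always enough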;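 note: 0% = wells killed by 20 µM Hyamine and 100% = untreated DMSO cell wells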). The conditions noted are these: HCT116 beta-catenin knockout viability, CellTiter-Glo, 60 h; at 10 µM; stronger effect = lower value.
Assay [5] is described as follows: viability of PTEN-null HCT116 cells – cell-based, HCT116 clonal line, CellTiter-Glo, pilot screen (AID 824;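 active = viability at or below 27.92% in each of two runs, the all-compound median minus 4 SD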;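 note: 0% = 20 µM Hyamine control and 100% = vehicle cell control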). The conditions noted are these: HCT116 PTEN-deleted viability, 60 h, at 10 µM, stronger effect = lower value.
A short description of assay [6]: RAM pathway blockade in budding yeast – dse1pr::URA3 reporter, 5-FOA selection, pilot screen (AID 869;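 active = inhibition over a set limit, the all-compound mean plus 3 SD, in both replicate runs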;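 note: 0% = DMSO wells with no growth and 100% = 10 µM 1-NA-PP1 with full growth; RAM network block rescues cells from 5-FOA so hits raise OD615 growth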). The conditions noted are these: S. cerevisiae dse1pr::URA3 5-FOA growth, OD615, 2 d; at 10 µM; stronger effect = higher value; strain carries analog-sensitive mutant Cbk1 kinase.
Assay [7] in a line: RAM signaling pathway blockade in yeast – S. cerevisiae, Pdr1DBD-CYC8 efflux-inhibited sensitized strain, primary screen (AID 1298;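 active = RAM network inhibition above 8.4% in each of two replicates, 3 SD over the compound average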;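 note: 0% = DMSO untreated cells without growth and 100% = 10 µM 1-NA-PP1 full growth; higher means more yeast growth rescued from 5-FOA killing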). The conditions noted are these: S. cerevisiae cbk1-as DSE1-URA3 strain, 5-FOA growth OD615, 2 d; at 50 µM; stronger effect = higher value.

A number with no mark means an inactive call. Inconclusive results are not listed. Calls of active or inactive are those of the source.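 Rule for the calls, unless noted: active = growth inhibition above 25% in both replicates, a cutoff set 3 SD above the mean; inconclusive = above 25% in only one replicate; inactive = the rest.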

In the case of `CCSc1nnc(NC(=O)C(C)C)s1`, the growth inhibition in assay [1] was 3.02%; in assay [2] it was -5.11%. Further, in assay [3], the viability increase is 1.51%. The viability – broadly, a read-out of living cells in per cent, often relative to untreated cells – in assay [4] is 100%; in assay [5], 109%. Moreover, the inhibition (in general, the percentage by which the read-out fell short of the control) in assay [6] is 0.765%. For the same compound, in assay [7], the RAM network inhibition is 0.89%.

Turning to `CCC(C)[C@@H](C(=O)Nc1ccc2c(c1)OCO2)N1Cc2ccccc2C1=O` (stereo partly drawn), the growth inhibition in assay [1] is -14.7%; in assay [2], -13.5%. Also, the viability increase in assay [3] is -2.97%. The viability in assay [4] is 91.5%; in assay [5], 75.1%. In addition, the inhibition in assay [6] is 0.51%. Moreover, the RAM network inhibition in assay [7] is 4.42%.

`Cn1c(C(=O)NCc2cccs2)cc2c(=O)n(C)c3ccccc3c21`: the figures for the growth inhibition in assay [1] and in assay [2] were -0.025% and -1.79%, respectively. The viability increase in assay [3] was -3.65%. Further, the viability in assay [4] was 98.9%; in assay [5] it was 98.1%. Further, in assay [6], the inhibition was 2.62%. Moreover, in assay [7], the RAM network inhibition is 1.75%.

As to `CCCCCn1c(CCNC(=O)c2cccs2)nc2ccccc21`, the results for the growth inhibition in assay [1] and in assay [2] were -9.44% and -0.75%, respectively. Moreover, the viability increase in assay [3] is -2.25%. The results for the viability in assay [4] and in assay [5] were 94.2% and 86.4%, respectively. Besides, the inhibition in assay [6] was 2.39%. Further, the RAM network inhibition in assay [7] was 0.13%.

With `Cc1[nH]nc2c1C(c1ccccc1F)NC2=O` (stereo not drawn), the growth inhibition is -0.665% in assay [1] and -2.84% in assay [2]. For the same compound, in assay [3], the viability increase was -1.22%. Moreover, the figures for the viability in assay [4] and in assay [5] were 106% and 97.9%, respectively. Moreover, the inhibition in assay [6] is 2.04%. Further, the RAM network inhibition in assay [7] is -0.67%.

Regarding `Cc1cc(Nc2ccc(F)cc2F)n2nc(C)nc2n1`, the growth inhibition in assay [1] was -20.2%; in assay [2] it was -3.57%. In assay [3], the viability increase is -1.98%. Besides, the viability in assay [4] was 104%; in assay [5], 98.5%. In addition, the inhibition in assay [6] was 0.33%. Besides, the RAM network inhibition in assay [7] was 2.94%.

For `CC1=C(C(N)=O)C(c2ccccn2)n2nc(SCc3ccccc3Cl)nc2N1` (stereo not drawn), the growth inhibition is -4.42% in assay [1] and -12.1% in assay [2]. Also, the viability increase in assay [3] was -1.33%. In addition, the figures for the viability in assay [4] and in assay [5] were 90.5% and 83.3%, respectively. Moreover, the inhibition in assay [6] was 1.04%. Also, the RAM network inhibition in assay [7] is 0.26%.

For `Cc1cc(C)nc(SCSc2nc(C)cc(C)n2)n1`, the growth inhibition in assay [1] was 0.095%; in assay [2], 5.64%. Besides, in assay [3], the viability increase was -2.17%. The viability in assay [4] is 104%; in assay [5] it was 103%. Further, in assay [6], the inhibition is 1.23%. In assay [7], the RAM network inhibition is 5.29%.

Take `O=C(Nc1ccc(S(=O)(=O)N2CCOCC2)cc1)c1ccc(Cl)cc1`: the growth inhibition was -7.83% in assay [1] and -8.68% in assay [2]. In addition, the viability increase in assay [3] is -1.99%. The viability in assay [4] is 61.1%; in assay [5], 80.2%. In addition, the inhibition in assay [6] is 2.31%. In assay [7], the RAM network inhibition is 3.83%.

`CCn1c(=O)cc(C(=O)OC)sc1=Nc1ccc(F)c(F)c1`: the growth inhibition was 1.93% in assay [1] and -8.74% in assay [2]. In addition, in assay [3], the viability increase is -8.26%. The viability in assay [4] was 18.6% (active). The inhibition in assay [6] is 1.11%. The RAM network inhibition in assay [7] was 7.21%.

Turning to `CCn1c(CNC(=O)C(C)(C)C)nc2ccccc21`, the figures for the growth inhibition in assay [1] and in assay [2] were -13.2% and -10.8%, respectively. Moreover, the viability increase in assay [3] was -1.1%. Also, the viability was 104% in assay [4] and 101% in assay [5]. Besides, the inhibition in assay [6] is 1.73%. Besides, the RAM network inhibition in assay [7] is 1.9%.

Take `CC1=CC(C)(C)Nc2ccc(OC(=O)c3ccco3)cc21`: the growth inhibition in assay [1] is 1.4%; in assay [2] it was -5.68%. In assay [3], the viability increase is -7.71%. Further, the values for the viability in assay [4] and in assay [5] were 0.49% (active) and 0.6% (active), respectively. Also, the inhibition in assay [6] is 0.475%. Moreover, in assay [7], the RAM network inhibition is 0.98%.

For the compound `O=C1CCCc2c1[nH]c1c(Br)cccc21`, the growth inhibition in assay [1] is 5.96%; in assay [2], -1.3%. The viability increase in assay [3] is 0.96%. The viability in assay [4] is 108%; in assay [5], 105%. The inhibition in assay [6] was 0.425%. Further, the RAM network inhibition in assay [7] is 3.4%.

For `CCOC(=O)c1c(C)n(C)c2cc(Br)c(C(=O)OC)cc12`, the growth inhibition in assay [1] was 8.75%; in assay [2], -4.36%. The viability increase in assay [3] was -3.53%. For the same compound, the viability was 97% in assay [4] and 96.3% in assay [5]. In addition, the inhibition in assay [6] was 1.99%. In addition, in assay [7], the RAM network inhibition is 7.11%.

For `Cc1cc(C)c(S(=O)(=O)NCC2CCC(C(=O)NCCCN3CCOCC3)CC2)c(C)c1` (stereo not drawn), the growth inhibition was -6.14% in assay [1] and 7.86% in assay [2]. In assay [3], the viability increase was -3.2%. The viability in assay [4] is 81.3%. Also, the inhibition in assay [6] is 0.675%. Further, in assay [7], the RAM network inhibition was -0.63%.

Consider `CCOC(=O)C1CCCN(C(=O)CNC(=O)Cn2ccc3ccccc3c2=O)C1` (stereo not drawn), for which the growth inhibition is -6.4% in assay [1] and -0.325% in assay [2]. In assay [3], the viability increase was -4.65%. The viability in assay [4] is 104%. The inhibition in assay [6] is 0.875%. Besides, in assay [7], the RAM network inhibition was 4.63%.

Regarding `CCOc1ccccc1Nc1nc2ccccc2n2cnnc12`, the growth inhibition in assay [1] was -17%; in assay [2], -2.87%. Further, the viability increase in assay [3] was -6.33%. Moreover, the viability in assay [4] is 81.6%; in assay [5], 85.7%. The inhibition in assay [6] was 3.04%. Also, the RAM network inhibition in assay [7] was 6.66%.

Consider `COc1ccc(Cn2c(=O)n(Cc3ccco3)c(=N)c3c4c(sc32)COC(C)(C)C4)cc1`, for which the growth inhibition was -17.7% in assay [1] and -5.45% in assay [2]. In addition, the viability increase in assay [3] was -5.35%. Moreover, the viability in assay [4] is 66.2%. For the same compound, the inhibition in assay [6] is 0.42%. In assay [7], the RAM network inhibition was 2.55%.

In the case of `Cc1ccccc1-c1ccc(Nc2ccc(C(=O)N3CCOCC3)cc2)nn1`, the growth inhibition was 1.06% in assay [1] and -5.71% in assay [2]. Besides, the viability increase in assay [3] was -2.49%. Further, the viability is 98.4% in assay [4] and 97.2% in assay [5]. In addition, the inhibition in assay [6] was 1.39%. Further, the RAM network inhibition in assay [7] is -0.83%.

Consider `CCCOC(=O)c1ccc(NC(=O)C2C3C=CC(O3)C2C(=O)O)cc1` (stereo not drawn), for which the growth inhibition is -8.39% in assay [1] and -22.8% in assay [2]. Moreover, the viability increase in assay [3] was -1.49%. In addition, the viability in assay [4] was 101%; in assay [5] it was 95.4%. Also, the inhibition in assay [6] was 1.27%. In assay [7], the RAM network inhibition is 0.36%.

Regarding `CCCc1nc2n[nH]c(N)c2c2c1CCC2`, the growth inhibition is -24.2% in assay [1] and -12.6% in assay [2]. Besides, the viability increase in assay [3] is -5.25%. Also, the viability in assay [4] is 92%. For the same compound, the inhibition in assay [6] was 0.825%. The RAM network inhibition in assay [7] was 0.57%.

For the compound `CCCNc1nc2c(c(=O)n(C)c(=O)n2C)n1Cc1ccc(F)cc1`, the growth inhibition was -3.24% in assay [1] and -4.52% in assay [2]. In assay [3], the viability increase was -1.45%. The viability in assay [4] was 78.8%; in assay [5], 79.1%. In assay [6], the inhibition was 0.88%. Further, the RAM network inhibition in assay [7] was 3.07%.

For the compound `Cc1ccc(-n2c(SCC(N)=O)nc3c([nH]c4ccccc43)c2=O)cc1`, the growth inhibition in assay [1] was -15.5%; in assay [2], -5.78%. In addition, the viability increase in assay [3] is -2.14%. Besides, the viability in assay [4] is 91.3%; in assay [5], 87.5%. For the same compound, the inhibition in assay [6] was 0.24%. For the same compound, the RAM network inhibition in assay [7] is -0.05%.

With `Cn1c(=O)oc2cc(S(=O)(=O)NCCN3CCc4ccccc4C3)ccc21`, the growth inhibition in assay [1] was -14.3%; in assay [2], -10.7%. Moreover, the viability increase in assay [3] was -3.63%. Further, the viability is 98.5% in assay [4] and 89.9% in assay [5]. For the same compound, the inhibition in assay [6] is 1.6%. Further, the RAM network inhibition in assay [7] was 0.61%.

These data come from PubChem BioAssay.
